Experimental data published in ChEMBL document CHEMBL1641472, “Discovery of novel phenylpyridone derivatives as potent and selective MCH1R antagonists” (Bioorg Med Chem, 2011).
The source made the active and inactive calls. No cut-off for these calls is given here.

Columns and labels:
[1] = target: T1, Melanin-concentrating hormone receptor 1 (Homo sapiens, UniProt Q99705); assay: Displacement of [125I]MCH from human MCHR1 expressed in CHO cells by competition binding assay; type: cell-based
How it was run: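 Competition binding against [¹²⁵I]-MCH radioligand on membranes from CHO cells expressing human MCH1R; IC50 values are means of two experiments.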

[2] = target: Voltage-gated inwardly rectifying potassium channel KCNH2 (Homo sapiens, UniProt Q12809); assay: Displacement of [35S]N-[(4R)-10-[(2R)-6-cyano-1,2,3,4-tetrahydro-2-naphthyl]-3,4-dihydro-4-hydroxyspiro[2H-1-benzopyran-2,40-piperidin]-6-yl]methanesulfonamide from human ERG expressed in HEK293 cells
Voltage-gated inwardly rectifying potassium channel KCNH2, sequence (Q12809 whole entry): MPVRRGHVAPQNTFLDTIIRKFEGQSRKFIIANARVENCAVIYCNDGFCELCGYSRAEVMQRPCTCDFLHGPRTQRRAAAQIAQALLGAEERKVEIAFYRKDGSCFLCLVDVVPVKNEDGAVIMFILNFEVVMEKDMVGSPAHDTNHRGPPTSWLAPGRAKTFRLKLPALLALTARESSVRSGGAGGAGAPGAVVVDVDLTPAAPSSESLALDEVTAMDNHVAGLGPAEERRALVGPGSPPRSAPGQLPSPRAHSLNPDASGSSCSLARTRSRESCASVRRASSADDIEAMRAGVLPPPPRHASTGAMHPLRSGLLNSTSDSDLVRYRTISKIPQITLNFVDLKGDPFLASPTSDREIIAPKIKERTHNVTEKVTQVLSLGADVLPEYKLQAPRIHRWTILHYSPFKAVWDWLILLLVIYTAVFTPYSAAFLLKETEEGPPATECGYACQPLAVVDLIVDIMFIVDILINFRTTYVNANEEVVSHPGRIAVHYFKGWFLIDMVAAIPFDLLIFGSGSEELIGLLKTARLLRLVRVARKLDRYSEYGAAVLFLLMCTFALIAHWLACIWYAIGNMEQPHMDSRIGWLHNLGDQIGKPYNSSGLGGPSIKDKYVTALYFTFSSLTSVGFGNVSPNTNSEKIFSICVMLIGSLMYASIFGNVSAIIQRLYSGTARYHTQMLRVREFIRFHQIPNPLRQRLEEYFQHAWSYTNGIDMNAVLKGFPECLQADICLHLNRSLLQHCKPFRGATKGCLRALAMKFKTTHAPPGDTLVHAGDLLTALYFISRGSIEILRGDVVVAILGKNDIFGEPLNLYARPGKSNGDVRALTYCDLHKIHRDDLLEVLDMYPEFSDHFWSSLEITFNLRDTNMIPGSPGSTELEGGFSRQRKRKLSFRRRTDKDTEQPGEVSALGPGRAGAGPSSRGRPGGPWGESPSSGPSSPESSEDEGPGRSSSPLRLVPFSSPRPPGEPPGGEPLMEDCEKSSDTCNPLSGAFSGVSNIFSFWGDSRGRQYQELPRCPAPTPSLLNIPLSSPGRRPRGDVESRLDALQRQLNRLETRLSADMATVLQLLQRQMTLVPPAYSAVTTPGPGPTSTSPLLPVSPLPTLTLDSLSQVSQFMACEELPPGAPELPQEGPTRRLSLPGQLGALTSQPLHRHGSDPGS

[3] = target: T1, Melanin-concentrating hormone receptor 1; assay: Antagonist activity at human MCHR1 expressed in CHO cells assessed as inhibition of MCH-induced intracellular calcium release by FLIPR assay; type: functional, cell-based
How it was run: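 Agonist-induced intracellular calcium release measured by FLIPR in CHO cells stably expressing human MCH1R; antagonism taken as inhibition of the MCH-evoked signal.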

[4] = Drug level in Sprague-Dawley rat plasma at 10 mg/kg, po after 2 hrs; type: ADME, organism-based; set-up: dose 10 mg/kg, route oral; conditions: read-out: Drug uptake
Brain = assay: Drug level in Sprague-Dawley rat brain measured per gram of tissue at 10 mg/kg, po after 2 hrs; type: ADME, organism-based; set-up: dose 10 mg/kg, route oral; conditions: in vivo
[5] = Ratio of drug level in brain to plasma in Sprague-Dawley rat plasma at 10 mg/kg, po after 2 hrs; type: ADME, organism-based; set-up: dose 10 mg/kg, route oral
[6] = Drug level in Sprague-Dawley rat cerebrospinal fluid at 10 mg/kg, po after 2 hrs; type: ADME, organism-based; set-up: dose 10 mg/kg, route oral; conditions: read-out: Drug uptake
Mus musculus [7] = assay: Suppression of spontaneous food intake in diet-induced obese C57BL/6 mouse model at 30 mg/kg, po after 24 hrs; type: functional
How it was run: (§1)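 Established DIO mice on high-fat diet given a single oral dose (3, 10, 30 mg/kg) 1–2 h before dark onset, after recording daily intake and body weight; food intake measured 24 h post-dose versus vehicle group.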

Mus musculus [8] = assay: Suppression of spontaneous food intake in diet-induced obese C57BL/6 mouse model treated orally after 24 hrs; type: functional, organism-based; how it was run: as §1
Mus musculus [9] = assay: Suppression of spontaneous food intake in diet-induced obese C57BL/6 mouse model treated orally chronic administration QD for 1.5 months after 24 hrs; type: functional, organism-based
Mus musculus [10] = assay: Suppression of spontaneous food intake in diet-induced obese C57BL/6 mouse model at 10 mg/kg, po after 24 hrs; type: functional; how it was run: as §1
Mus musculus [11] = assay: Antiobese effect in diet-induced obese C57BL/6 mouse model assessed as loss of body weight at 30 mg/kg, po QD for 1.5 months; type: functional
How it was run: (§2)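 Established high-fat-fed DIO mice dosed orally once daily at 3, 10 or 30 mg/kg for 1.5 months, each dose given 1–2 h before dark period after daily food intake and body weight recording; body weight change at end of treatment versus vehicle controls, mean ± SEM.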

Mus musculus [12] = assay: Antiobese effect in diet-induced obese C57BL/6 mouse model assessed as loss of body weight at 3 mg/kg, po QD for 1.5 months; type: functional; how it was run: as §2
Mus musculus [13] = assay: Antiobese effect in diet-induced obese C57BL/6 mouse model assessed as loss of body weight at 10 mg/kg, po QD for 1.5 months; type: functional; how it was run: as §2
Mus musculus [14] = assay: Suppression of spontaneous food intake in diet-induced obese C57BL/6 mouse model at 3 mg/kg, po after 24 hrs; type: functional; how it was run: as §1

T1 sequence (Q99705 whole entry): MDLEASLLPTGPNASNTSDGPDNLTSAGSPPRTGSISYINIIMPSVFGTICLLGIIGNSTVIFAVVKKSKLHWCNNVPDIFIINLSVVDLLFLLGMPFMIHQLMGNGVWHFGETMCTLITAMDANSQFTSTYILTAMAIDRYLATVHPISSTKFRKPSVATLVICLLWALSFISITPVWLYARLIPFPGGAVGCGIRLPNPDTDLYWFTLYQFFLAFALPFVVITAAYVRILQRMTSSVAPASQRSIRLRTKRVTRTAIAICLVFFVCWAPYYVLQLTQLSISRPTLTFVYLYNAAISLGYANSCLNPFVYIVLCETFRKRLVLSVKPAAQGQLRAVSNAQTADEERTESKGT

Compound | IC50 [1] [nM] | IC50 [3] [nM] | further results
O=c1cc(OCCc2ccc(F)cc2)ccn1-c1ccc(OCCN2CCCC2)cc1 | 650 |  | 
O=c1cc(Oc2ccc(F)cc2)ccn1-c1ccc(OCCN2CCCCC2)cc1 | > 1000 |  | 
CN1CCC(Oc2ccc(-n3ccc(OCc4ccccc4)cc3=O)cc2)C1 (stereo not given) | 18 |  | IC50 [2]: > 10000 nM
O=c1cc(OCc2ccccc2)ccn1-c1ccc(OCCN2CCOCC2)cc1 | 24 | 34 | IC50 [2]: > 10000 nM
O=c1cc(OCc2cccc(F)c2)ccn1-c1ccc(OCCN2CCCC2)cc1 | 5.9 | 22 | 
O=c1cc(OCCOc2ccc(F)cc2)ccn1-c1ccc(OCCN2CCCC2)cc1 | 150 |  | 
O=c1cc(OCc2ccc(C(F)(F)F)cc2)ccn1-c1ccc(OCCN2CCCC2)cc1 | 6.7 | 49 | 
COc1ccc(COc2ccn(-c3ccc(OCCN4CCCC4)cc3)c(=O)c2)cc1 |  | 11 | 
CN1CCCC1COc1ccc(-n2ccc(OCc3ccccc3)cc2=O)cc1 (stereo not given) | 12 | 23 | 
CCN(CC)CCOc1ccc(-n2ccc(OCc3ccccc3)cc2=O)cc1 | 6.6 | 24 | IC50 [2]: 9800 nM
O=c1cc(OCc2ccccc2F)ccn1-c1ccc(OCCN2CCCC2)cc1 | 8.7 | 30 | IC50 [2]: 4300 nM
CCN(CC)CCN(C)c1ccc(-n2ccc(OCc3ccccc3)cc2=O)cc1 | 16 |  | IC50 [2]: 1700 nM
O=c1cc(OCc2ccccc2Cl)ccn1-c1ccc(OCCN2CCCC2)cc1 | 12 |  | 
O=c1cc(-c2ccc(F)cc2)ccn1-c1ccc(OCCN2CCCCC2)cc1 | > 1000 |  | 
O=c1cc(OCc2ccccc2)ccn1-c1ccc(OCCN2CCCCC2)cc1 |  | 19 | concentration at 2 h [4]: 200 nM; Drug uptake (Brain): 0.76 nmol/g; Kp at 2 h [5]: 3.8
CC(C)N(CCOc1ccc(-n2ccc(OCc3ccccc3)cc2=O)cc1)C(C)C | 5.1 | 22 | 
CN(C)CCOc1ccc(-n2ccc(OCc3ccccc3)cc2=O)cc1 |  | 18 | IC50 [2]: > 10000 nM
O=c1cc(OCc2ccc(-c3ccccc3)cc2)ccn1-c1ccc(OCCN2CCCC2)cc1 | 640 |  | 
O=c1cc(OCc2ccc(Cl)cc2)ccn1-c1ccc(OCCN2CCCC2)cc1 | 1.4 | 17 | concentration at 2 h [4]: 470 nM; concentration at 2 h [6]: 10 nM; Drug uptake (Brain): 1.67 nmol/g; Kp at 2 h [5]: 3.6
CN(C)CC(C)(C)Oc1ccc(-n2ccc(OCc3ccccc3)cc2=O)cc1 | 180 |  | 
CN(C)CC1CCc2cc(NC(=O)c3ccc(-c4ccc(F)cc4)cc3)ccc2C1 (stereo not given) |  |  | Activity (Mus musculus [7]): Active
O=c1cc(OCc2ccc3ccccc3c2)ccn1-c1ccc(OCCN2CCCC2)cc1 | 7.7 | 175 | 
CC(CN(C)C)Oc1ccc(-n2ccc(OCc3ccccc3)cc2=O)cc1 (stereo not given) | 51 |  | 
CCN(CC)CCN(C(=O)OC)c1ccc(-n2ccc(OCc3ccccc3)cc2=O)cc1 | > 1000 |  | 
O=c1cc(OCc2ccc(F)cc2)ccn1-c1ccc(OCCN2CCCC2)cc1 |  | 23 | Activity (Mus musculus [8]): Dose-dependent effect; concentration at 2 h [4]: 1000 nM; Activity (Mus musculus [9]): Dose-dependent effect; Activity (Mus musculus [7]): 19%; Activity (Mus musculus [10]): 13%; Activity (Mus musculus [11]): 21%; Activity (Mus musculus [12]): 4%; Activity (Mus musculus [13]): 11%; concentration at 2 h [6]: 55 nM; Drug uptake (Brain): 2.4 nmol/g; Kp at 2 h [5]: 2.4; Activity (Mus musculus [14]): 6%
CN1CCCCC1COc1ccc(-n2ccc(OCc3ccccc3)cc2=O)cc1 (stereo not given) | 18 |  | 
